Assay results of several laboratories.
Compare with care: the assays were run in different laboratories.
Matrix: plasma

| SMILES | test system | conditions | Tmax [min] |
| --- | --- | --- | --- |
| CC1(CN)CCN(c2cnc3c(Sc4ccncc4Cl)n[nH]c3n2)CC1 | male Sprague-Dawley rat | oral, 10 mg/kg | 4.98 |
| CC(=Nc1ccc(N=Cc2cnccn2)cc1)N(C)C | male Sprague-Dawley rat | oral, 200 mg/kg, single dose | ≤ 5 |
| N#C[C@@]12C[C@@H]1[C@@H](n1cnc3c(N[C@@H](C4CCC4)C4CC4)nc(I)nc31)[C@H](O)[C@@H]2O | male Wistar rat | oral, 3 mg/kg | 120 |
| Nc1ccc(/C=C/C(=O)NCc2cc3cc(-c4ccc(C(=O)N5CCC(F)(F)CC5)cc4)cc(-c4ccc(F)cc4)c3o2)cn1 | rat | oral, 3 mg/kg | 240 |
| CC(=O)CC(=O)C1CC(C)C(=O)C1=O (centres unmarked) | male Sprague-Dawley rat | intravenous, 20 mg/kg | 6.6 |
| O=C1CC[C@H](N2Cc3cc(N4CCN(CC5CCN(c6ccc([C@@H]7c8ccc(O)cc8CC[C@@H]7c7ccccc7)cc6)CC5)CC4)ccc3C2=O)C(=O)N1 | male Sprague-Dawley rat | oral, 20 mg/kg, fasted | 200 |
| O=c1cc(-c2ccc(O)c(O)c2)oc2cc(O)cc(O)c12 | male Sprague-Dawley rat | oral, 30 mg/kg | 30 |
| O=C(C=Cc1ccccc1)Nc1cc(-c2ccnc(N3CCC(O)CC3)c2)ccn1 | female Sprague-Dawley rat | oral, 50 mg/kg | 30 |
| Cc1c(C(=O)O)ccc2c3n(nc12)[C@@H]1[C@H](C3)N(CC2CC2)[C@@]2(C(=O)Nc3cc(Cl)ccc32)[C@H]1c1cccc(Cl)c1F | male rat | oral, 2 mg/kg | 78 |
| CN1Cc2c(N)cccc2C(=O)N1C1CCC(=O)NC1=O (centres unmarked) | male Sprague-Dawley rat | oral, 3 mg/kg | ~18 |
| C[C@H]1[C@@H](O)O[C@@H]2O[C@@]3(C)CC[C@H]4[C@H](C)CC[C@@H]1[C@@]24OO3 | Sprague-Dawley rat | oral, 10 mg/kg | 27 |
